Rows were chosen to be rich in hits. Some 9.4% of all compounds tested hit in one or more screens of this group.
CSC inhib = cancer stem cell inhibition; cancer stem cell-like cells viability, luminescence; hit rate 1.1% among 300,000; inhibition, % at 7.5 µM; in the data active = inhibition above about 75%; tested in HMLE shEcad cells
Beta apoptosis = beta cell apoptosis inhibition; INS-1E cytokine-induced death, ATP luminescence, 48 h; percent of positive-control rescue, neutral wells zero; protection from apoptosis, % (no concentration beside the values); hit rate 0.8% among 300,000; AID 435005;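 active = Every replicate reaches about 75%, or at least half do and their mean reaches it too, limit read from the data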;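 note: 0% = cytokine-treated negative control wells and 100% = positive control rescue; higher means more ATP so stronger rescue from cytokine killing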
Lmaj promast = Leishmania major promastigote growth inhibition; Leishmania major promastigotes, resazurin fluorescence viability; inhibition, % at 10 µM; hit rate 9% among 200,000; AID 1063; in the data active = inhibition above about 50%;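 note: promastigotes grown with compound for 44 hours at 28 °C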
Mdm2 MdmX PPI = human Mdm2/MdmX binding inhibition; hit rate 3% among 330,000; inhibition, % at 8 µM; O15151+Q00987; SaOS-2 split-luciferase Mdm2/MdmX complementation, luminescence;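 active = inhibition of at least 50% at 8 µM in the primary screen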
SKKanGAS inh = blocks kanamycin growth of S. pyogenes SKKanGAS strain; inhibition, % at 7.5 µM; AID 1662; hit rate 1.3% among 300,000; BacTiter-Glo, 6 h;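 active = mean replicate score, as percent of positive control median, at least 50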;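 note: strain carries kanamycin resistance gene driven by streptokinase promoter and grows in 40 µg/ml kanamycin; loss of luminescence reflects streptokinase promoter inhibition or plain growth inhibition; 0% = median of DMSO wells and 100% = positive control at its reference dose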
T cruzi repl = T. cruzi replication inhibition. T. cruzi beta-gal in NIH3T3, luminescence, 90 h. inhibition, % (test concentration not listed). hit rate 1.4% among 300,000. AID 1885;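 active = mean inhibition across valid replicates above about 55%, limit read from the data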;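 note: signal also drops with host cell toxicity which is not excluded here; 0% = plate median of DMSO wells and 100% = zero luminescence signal; higher percent means less beta-gal luminescence so fewer parasites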
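Material: NIH/3T3 host cells with β-galactosidase reporter T. cruzi; Input: 5,000 host fibroblasts per well; Medium: DMEM, 2% fetal bovine serum; Compound: 50 nL DMSO compound solution per well; Schedule: 3 h host attachment, then at least 90 h co-culture; Detection: luminescent β-galactosidase signal after 60 min lysis.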
* hit, by the source's call; / = no result shown.

SMILES	CSC inhib	Beta apoptosis	Lmaj promast	Mdm2 MdmX PPI	SKKanGAS inh	T cruzi repl
O=C(O)[C@H]1CC=C[C@H]2CCN(Cc3ccc(Cl)c(Cl)c3)C(=O)[C@@H]12	/	/	/	7	/	/
Cn1cccc1C(=O)NC1CCCCCC1	/	/	/	-8	/	/
Cc1cc(-c2n[nH]c(=S)n2/N=C/c2cc([N+](=O)[O-])ccc2Cl)n[nH]1	/	/	84*	/	6	-49
O=C(NCc1ccco1)c1ccc(Cn2cc([N+](=O)[O-])cn2)o1	-10	-5	-4	2	5	-14
O=C(c1cc2ccccc2o1)N1CCC(N2CCC(C(=O)N3CCCC3)CC2)CC1	-7	-3	50*	2	-10	-1
CC(Oc1ccccc1)C(=O)NNC(=O)c1ccccn1 (stereo not given)	13	-4	79*	34	-12	3
NC(=O)c1ccccc1NC(=O)CN1CCN(Cc2ccc(Cl)cc2Cl)CC1	-21	0	/	19	7	15
O=C(Nc1nc(-c2ccc(F)cc2)cs1)C1CCN(C(=O)c2ccc(F)cc2)CC1	19	-5	/	27	21	55*
CCOC(=O)[C@@H]1[C@H]2COc3ccc(Br)cc3[C@@H]2N2C(=O)N(c3ccc(F)cc3)C(=O)[C@]12C	-10	-1	/	8	1	-33
CC(C)(C)NS(=O)(=O)c1ccc(CCC(=O)Nc2cc(Cl)ccc2Oc2ccccc2)cc1	23	28	98*	36	18	35
CCOc1cccc(CNc2ccc(O)cc2)c1OCc1ccc(Cl)cc1	-3	18	100*	25	7	-5
COC(=O)C(C)NC(=S)N1CCN(c2c(F)cc3c(=O)c(C(=O)O)cn(C4CC4)c3c2OC)CC1C (stereo not given)	-9	-4	/	16	95*	13
CC(=O)c1cccc(NC(=S)NC(=O)c2ccc(Br)cc2)c1	-1	8	54*	-3	-3	2
COCCNc1nc(-c2cc(C)n(CCc3ccc(OC)cc3)c2C)cs1	3	1	5	-1	-5	60*
CCOC(=O)c1cnc(-n2nc(C)cc2C)nc1NCCO	/	-5	-2	9	2	-15
OCc1nc2ccccc2n1CCOc1ccccc1	-8	/	/	5	1	-6
CC[C@@H](C)[C@H](N)C(=O)NC[C@H]1O[C@@H](n2cnc3c(N)ncnc32)[C@H](O)[C@@H]1O	/	/	/	16	/	/
CC(C)[C@H](NC(=O)N1CCn2c1nc1ccccc12)C(=O)NC1CCCCC1	-7	1	/	7	8	2
Cc1cccc(NC(=S)NC2CC3CCCC(C2)N3Cc2ccco2)c1 (stereo not given)	1	-5	63*	-7	5	-32
COc1ccc(NC(=O)c2cccc(N3C(=O)c4ccc(C(=O)Nc5ccc(OC)c(O)c5)cc4C3=O)c2)cc1O	0	-1	/	21	13	-21
CC1(C)CC[C@]2(C(=O)O)CC[C@]3(C)C(=CCC4[C@@]5(C)CC[C@H](O)C(C)(C)C5CC[C@]43C)C2C1 (stereo not given in full)	8	2	-6	/	105*	-15
Cc1ccc2c(=O)cc(C(=O)Nc3ccc(S(=O)(=O)Nc4onc(C)c4C)cc3)oc2c1	/	/	/	6	3	-14
C=C(C)COc1ccc(-c2ncncc2-c2ccc(Br)cc2)c(O)c1	7	7	/	-7	9	44
COc1cccc(OCC(O)CN2CCOCC2)c1 (stereo not given)	-11	-4	1	22	-1	-8
CCN(CC)CCNC(=O)c1ccc(NC(=O)c2ccc(C(=O)c3ccccc3)cc2)cc1	2	0	/	44	-17	-40
SMILES	CSC inhib	Beta apoptosis	Lmaj promast	Mdm2 MdmX PPI	SKKanGAS inh	T cruzi repl
COc1cccc(OCCNCc2ccccc2)c1	-1	-1	/	21	-6	-12
Cc1ccc(S(=O)(=O)N2CCN(c3nc(CN4CCCC4)nc4sc(C)c(C)c34)CC2)cc1	8	7	/	35	/	/
Cc1c(CCC(=O)O)c(=O)oc2cc3occ(-c4ccc(Br)cc4)c3cc12	-5	8	/	4	77*	-2
O=C(C1CCN(c2ccc(N3CCOCC3)nn2)CC1)N1CCN(c2ccc(F)cc2)CC1	-7	-3	97*	-4	-4	15
COc1ccc2cc3cc(C(=O)NCc4ccco4)oc3nc2c1	66	5	60*	-23	-11	14
COc1ccccc1NS(=O)(=O)c1cc(NC(=O)CCC2CCCC2)ccc1N1CCOCC1	-8	46	99*	21	15	47
CN(C)C(=O)CCc1ccc2c3c([nH]c2c1)[C@]1(C)[C@@H](C(=O)N2CCCCC2)C[C@H](CC(=O)NCCCn2ccnc2)C(=O)N1CC3	/	/	/	-1	/	/
CCCc1nc(NC2CCCCC2)c(C#N)c2c1COC(C)(C)C2	106*	3	7	17	60*	18
COc1cccc(C(=O)Nc2ccccc2OC(F)(F)F)c1	9	0	-3	-32	0	-8
CCC1CN(C)C2Cc3c([nH]c4ccccc34)C(=O)CC1C2C(=O)OC (stereo not given)	-4	/	/	-20	2	2
NC(=O)c1ccc(NCCCN2CCOCC2)c([N+](=O)[O-])c1	-6	-10	-5	8	1	-6
CCOC(=O)c1cc(-c2ccccc2)nc2nc(N3CCCCC3)sc12	3	-6	72*	-6	-2	16
Fc1ccc(C(c2nnnn2C2CCCC2)N2CCN(Cc3ccccc3)CC2)cc1 (stereo not given)	/	/	36	/	-3	-9
Cc1ccc(-c2cc(C(=O)N3N=C(C(F)F)CC3(O)C(F)F)c3ccccc3n2)cc1C (stereo not given)	98*	7	61*	40	11	64*
CCOc1ccc(-c2nc(CS(=O)(=O)CC(=O)NCc3ccc(F)cc3)c(C)o2)cc1	1	-2	/	16	1	-2
COc1ccc(S(=O)(=O)N2CCCN(CC(=O)Nc3ccc4c(c3)OCO4)CC2)cc1	7	/	15	-5	/	/
CC(=O)NN1C(=O)c2ccccc2NC1c1ccc([N+](=O)[O-])o1 (stereo not given)	-8	55	66*	5	-21	47
CSCCC(NC(=O)c1ccoc1C)C(=O)O (stereo not given)	-5	-1	65*	3	0	-14
CC(C)c1ccc2c(c1)CCC1C(C)(CN)CCCC21C (stereo not given)	116*	63	/	/	6	9
COc1ccc(CCC(=O)OCC(=O)NCc2ccc(OC)c(OC)c2)cc1OC	-3	-5	/	-5	/	/
COc1cc(-c2nnc3sc(-c4ccco4)nn23)cc(OC)c1OC	-4	11	11	8	2	4
Cc1cccc(NC(=O)c2nc[nH]c2C(=O)N[C@@H](C)c2ccccc2)c1	78*	9	/	35	/	/
O=C(Nc1cccc([N+](=O)[O-])c1)c1ccccc1	0	-3	/	-15	5	-2
O=C(Nc1cccc(F)c1)c1ccc(S(=O)(=O)N2CCCCC2)cc1	2	7	/	34	-3	3
COCCCNC(=O)Nc1ccc(Br)cc1Cl	-3	-2	-7	12	-5	7

Assay outcomes (PubChem BioAssay)
